# This is a sample that favours compounds with a hit; in the whole collection about 1.6% have one here.
# VIM-2 inh – VIM-2 metallo-beta-lactamase inhibitors, primary screen, biochemical, epi-absorbance readout, Pseudomonas aeruginosa enzyme. purified VIM-2, nitrocefin hydrolysis, epi-absorbance fluorescence. 0.89% of 290,000 active. AID 1527, 2009. inhibition, % at 5.6 µM;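 active means inhibition above the mean of all tested compounds plus 3 SD, cutoff set per screening run, cut at about 7.5% in these data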;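 further: red hydrolysis product quenches plate fluorescence so inhibitors raise well fluorescence; 0% = enzyme with DMSO and 100% = DMSO without enzyme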
# HCV core dimer – inhibitors of HCV core protein dimerization, primary screen, biochemical, TR-FRET, high-throughput. 0.33% of 300,000 active. inhibition, % at 5 µM. TR-FRET GST/Flag-core106 dimerization, 1536-well;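 active means inhibition above the mean of all tested compounds plus 3 SD, set per screening campaign, cut at about 45% in these data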
#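 assay system = GST-tagged and Flag-tagged HCV core protein residues 1-106 | controls = unlabelled core106 and no-GST-core106 wells | incubation = compound-protein-antibody incubation 4 h at 22.5 °C | probe or stimulus = Eu donor and XL665 acceptor anti-tag antibodies | read-out = % inhibition based on acceptor/donor emission ratio | signal = TR-FRET 671 and 617 nm emission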
# DNA FID counter – compounds displacing fluorescent DNA intercalator, primary screen, artefact control for HCV NS3 helicase inhibitor project, biochemical, FID fluorescence; 0.17% of 290,000 active; AID 1845, 2009; inhibition, % at 7.9 µM; DNA fluorescent intercalator displacement; in the data active means inhibition above about 37%;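 further: 0% = vehicle and 100% = reference compound; higher means more ethidium bromide displaced from hairpin DNA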
# IMP-1 inh – IMP-1 metallo-beta-lactamase inhibitors, primary screen, biochemical, epi-absorbance readout, Pseudomonas aeruginosa enzyme | metallo-beta-lactamase IMP-1 (Pseudomonas aeruginosa) | purified IMP-1, nitrocefin hydrolysis, epi-absorbance fluorescence | inhibition, % at 5.6 µM | 0.45% of 290,000 active | AID 1556, 2009;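 active means inhibition above the mean plus 3 SD of all compounds in the same screening run, cut at about 4.5% in these data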;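 further: 0% = IMP-1 with DMSO and 100% = DMSO wells lacking enzyme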
#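 System: Purified IMP-1 | Read-out basis: Percent enzyme inhibition | Controls: IMP-1 with DMSO as 0%, enzyme-free DMSO as 100% | Replicates: One well per compound | Doses: 5.6 µM nominal single concentration | Detection: Epi-absorbance fluorescence, 480 nm excitation, 530 nm emission | Incubation: 25 °C, 15 min preincubation, 25 min reaction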
# * = called active by the depositor; x = not tested or not shown.
SMILES,VIM-2 inh,HCV core dimer,DNA FID counter,IMP-1 inh
CCS(=O)(=O)N1CCC(C(=O)Oc2ccccc2)CC1,0,-6,-4,-1
CNC(=S)N/N=C(\C)c1cccc([N+](=O)[O-])c1,-4,2,2,-4
CC(C)C(C)(C#N)NC(=O)CN1C(=O)NC2(CCCc3ccccc32)C1=O (configuration not stated),-2,-2,-11,0
Cc1[nH]nc2c1C(c1ccc(F)cc1)C(C#N)=C(N)O2 (configuration not stated),-5,-10,-2,-3
COc1ccc(N/C=C2/Sc3ccccc3NC2=O)cc1,-5,-45,-8,-5
C=CCc1c(C)[nH]c(=S)c(C#N)c1C,1,20,-17,9.3*
Cc1c(C(=O)NCc2ccccn2)oc2ccc(Br)cc12,x,2,x,x
COC(=O)c1cc(OC)c(OC)cc1NC(=O)c1ccco1,8.9*,2,-14,-3
CCCCNC(=O)c1ccc2c(c1)ncn2C1CCCC1,-2,-5,-14,-3
CCn1cc(C(=O)NCCN(C)C)c(=O)c2cc(F)c(N3CCN(C)CC3)cc21,12*,5,56*,-2
CCCCn1c(=O)[nH]c(=O)c2c1nc(-c1ccc(C#N)cc1)n2C1CCCC1,-2,58*,-14,-5
CCc1ccc(-c2nc(CN3CCC(C(=O)N4CCN(c5ccccc5)CC4)CC3)c(C)o2)cc1,-5,-1,25,-6
Cc1ccc(C)c(CN2C(=O)C3CCCN3c3ccc(S(=O)(=O)N4CCOCC4)cc32)c1 (configuration not stated),1,51*,-14,-1
O=C(Nc1ccc(OC(=O)c2ccco2)cc1)c1ccco1,-3,10,-3,-3
Cc1ccc(N/C(CSC(N)=O)=N\S(=O)(=O)c2ccc(C)cc2)cc1,-1,-5,-8,5.0*
CC(=O)N1N=C(c2ccc(Cl)cc2)CC1c1ccco1 (configuration not stated),9.9*,-5,-15,-1
COc1ccc(C(=O)Nc2cccc(C(=O)O)c2)cc1S(=O)(=O)N1CCCC1,0,-3,-15,-1
Cc1c(C(=O)O)cccc1-c1ccc(/C=N/n2cnnc2)o1,-1,-9,-4,-3
O=c1oc(Nc2ccccc2Cl)nc2ccccc12,-3,x,-2,-2
O=C(O)C(Cc1ccccc1)N1C(=O)c2cccc3cccc(c23)C1=O (configuration not stated),9.4*,-1,-31,-3
N=c1c(C(=O)NC2CCCCC2)cc2c(=O)n3ccccc3nc2n1Cc1cccnc1,8.2*,-4,-1,-2
NNc1nc2sc3c(c2c(=O)n1Cc1ccccc1)CCC3,-3,20,-11,-3
Cc1cccc(-n2c(SCc3cc(=O)n4ccsc4n3)nc3ccccc32)c1,-1,42,-23,5.0*
CCN(CC)c1ccc2c(Cl)c(Br)c(=O)oc2c1,3,-91,-4,-4
O=C(Nc1ccc([N+](=O)[O-])cc1)Nc1ccc2[nH]c(=O)[nH]c2c1,-2,-6,7,-1
NC(=S)c1cc2cc(Cl)ccc2oc1=O,2,1,-1,7.0*
CCNC(=O)NC(=O)CSc1cccc(C(F)(F)F)c1,-3,0,-6,0
CC(=O)N1CCOc2ccc(S(=O)(=O)Nc3ccc(Cl)cn3)cc21,-2,4,-4,22*
Cc1ccccc1-c1nn(-c2ccc(F)cc2F)cc1CNCCCN(C)C,1,-7,42*,0
N=c1c2c(-c3ccccc3)c(-c3ccccc3)n(Cc3ccccc3)c2ncn1CCCn1ccnc1,-4,0,40*,-3

# High-throughput results from PubChem.
